# In ChEMBL document CHEMBL5678805, “Intermittent administration of MEK inhibitor GDC-0973 plus PI3K inhibitor GDC-0941 triggers robust apoptosis and tumor growth inhibition” (Cancer Res, 2012):
# pIC50: −log10 of the molar value. The source made the active and inactive calls. The rule behind the calls is not given here.
# Key:
# [1] = molecular target: Phosphatidylinositol 4,5-bisphosphate 3-kinase catalytic subunit gamma isoform (Homo sapiens, UniProt P48736); assay: Inhibition of PI3Kgamma (unknown origin)
# [2] = molecular target: Tyrosine-protein kinase Lck (Homo sapiens, UniProt P06239); assay: Inhibition of Lck (unknown origin)
# Tyrosine-protein kinase Lck, sequence (P06239 whole entry): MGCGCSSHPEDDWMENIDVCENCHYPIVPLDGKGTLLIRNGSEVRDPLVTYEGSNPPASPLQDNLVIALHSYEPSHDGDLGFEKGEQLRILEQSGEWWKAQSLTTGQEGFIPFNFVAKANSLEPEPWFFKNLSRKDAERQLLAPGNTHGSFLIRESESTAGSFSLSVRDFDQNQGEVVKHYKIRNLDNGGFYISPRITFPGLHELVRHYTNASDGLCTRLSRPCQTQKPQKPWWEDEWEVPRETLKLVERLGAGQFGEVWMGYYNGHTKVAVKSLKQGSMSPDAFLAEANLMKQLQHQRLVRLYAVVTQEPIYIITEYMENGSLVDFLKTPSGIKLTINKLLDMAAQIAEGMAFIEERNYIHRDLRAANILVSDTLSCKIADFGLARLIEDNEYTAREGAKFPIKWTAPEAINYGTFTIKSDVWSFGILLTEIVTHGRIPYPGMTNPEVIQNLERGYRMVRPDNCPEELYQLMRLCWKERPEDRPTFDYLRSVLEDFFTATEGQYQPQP
# [3] = molecular target: Fibroblast growth factor receptor 1 (Homo sapiens, UniProt P11362); assay: Inhibition of FGFR1 (unknown origin)
# 888-mel [4] = assay: Inhibition of S6 phosphorylation in human 888-mel cells preincubated with compound for 24 hrs followed by compound washout and measured after 2 hrs in presence of 4-(2-(1H-indazol-4-yl)-6-((4-(methylsulfonyl)piperazin-1-yl)methyl)thieno[3,2-d]pyrimidin-4-yl)morpholine by immunoblotting analysis; format: cell-based
# [5] = molecular target: Serine/threonine-protein kinase Chk1 (Homo sapiens, UniProt O14757); assay: Inhibition of CHK1 (unknown origin)
# DLD-1 = assay: Antitumor activity against human DLD-1 cells xenografted in mouse assessed as tumor growth inhibition at 3 mg/kg, po administered once a day for 21 days; format: functional; details: DLD-1, 504 h, time 21 day, read-out: TGI
# Method in brief: (§1)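 Human tumor xenografts in mice. Drugs given orally, as single agents or combined with the PI3K inhibitor. Schedules were daily (QD) or every third day (Q3D) over 21 days. Tumor volume was measured by caliper as (L×W×W)/2. %TGI = 100×[1 − AUC(treatment/d)/AUC(vehicle/d)] from fitted growth curves, with group means. Tumor lysates were immunoblotted for pS6.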
# NCI-H460 = assay: Antitumor activity against human NCI-H460 cells harboring KRAS Q61H/PIK3CA E545K/LKB1 Q37/CDKN2A mutant xenografted in mouse assessed as tumor growth inhibition at 10 mg/kg, po; format: functional; details: read-out: TGI
# Method in brief: (§2)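 Human tumor xenografts in mice were dosed orally at the indicated mg/kg. Tumor volume was measured with calipers as (L×W×W)/2. %TGI = 100 × [1 − (AUC treatment/d)/(AUC vehicle/d)], using the area under the fitted tumor-growth curve per day for each dose group relative to vehicle.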
# Ephrin type-A receptor 4 = Ephrin type-A receptor 4 (Homo sapiens, UniProt P54764); assay: Inhibition of EphA4 (unknown origin)
# 537-mel = assay: Antitumor activity against human 537-mel cells harboring PTEN null mutation xenografted in mouse assessed as tumor growth inhibition at 5 mg/kg, po; format: functional; details: read-out: TGI
# Method in brief: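 Mice carrying human tumor xenografts dosed orally once daily for 21 consecutive days. Tumor volume measured by calipers as (L×W×W)/2. %TGI = 100×[1 − AUC(treatment/day)/AUC(vehicle/day)], using the area under the fitted growth curve relative to vehicle.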
# A375.X1 = assay: Antitumor activity against human A375.X1 cells xenografted in mouse assessed as reduction in ERK phosphorylation at 1 to 10 mg/kg, po by Western blot analysis; format: functional, organism-based; details: dose 1-10 mg/kg, time 74-96 hrs, TDE = time-dependent effect
# Method in brief: (§3)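 A375.X1 xenograft mice were dosed orally at 1, 3, 5 or 10 mg/kg once daily for 3 days. Tumors were collected 2, 8 and 24 h after the last dose, pulverized frozen and resolved by 4–12% SDS-PAGE. p-ERK1/2 and t-ERK1/2 were measured by Western blot and quantified by band intensity, relative to vehicle-treated mice (0 h).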
# A2058 [6] = assay: Antitumor activity against human A2058 cells harboring BRAF V600E/PTEN deletion mutant xenografted in mouse assessed as decrease in tumor volume at 1.5 mg/kg, po administered once daily for 21 days in presence of GDC-0980 by digital calipers analysis; format: functional, organism-based; details: time 21.0 day
# [7] = Antitumor activity against human A375.X1 cells xenografted in mouse assessed as reduction in ERK phosphorylation at 10 mg/kg, po administered for 3 days and measured at 2 to 24 hrs by Western blot analysis; format: functional; design: scale not given: the % may be the effect or the level left; details: time 74-96 hrs; method in brief: as §3
# 888-mel [8] = assay: Upregulation of Bim level in human 888-mel cells incubated for 24 hrs by immunoblotting analysis; format: functional, cell-based
# [9] = molecular target: Serine/threonine-protein kinase MARK2 (Homo sapiens, UniProt Q7KZI7); assay: Inhibition of EMK1 (unknown origin)
# Serine/threonine-protein kinase MARK2, sequence (Q7KZI7 whole entry): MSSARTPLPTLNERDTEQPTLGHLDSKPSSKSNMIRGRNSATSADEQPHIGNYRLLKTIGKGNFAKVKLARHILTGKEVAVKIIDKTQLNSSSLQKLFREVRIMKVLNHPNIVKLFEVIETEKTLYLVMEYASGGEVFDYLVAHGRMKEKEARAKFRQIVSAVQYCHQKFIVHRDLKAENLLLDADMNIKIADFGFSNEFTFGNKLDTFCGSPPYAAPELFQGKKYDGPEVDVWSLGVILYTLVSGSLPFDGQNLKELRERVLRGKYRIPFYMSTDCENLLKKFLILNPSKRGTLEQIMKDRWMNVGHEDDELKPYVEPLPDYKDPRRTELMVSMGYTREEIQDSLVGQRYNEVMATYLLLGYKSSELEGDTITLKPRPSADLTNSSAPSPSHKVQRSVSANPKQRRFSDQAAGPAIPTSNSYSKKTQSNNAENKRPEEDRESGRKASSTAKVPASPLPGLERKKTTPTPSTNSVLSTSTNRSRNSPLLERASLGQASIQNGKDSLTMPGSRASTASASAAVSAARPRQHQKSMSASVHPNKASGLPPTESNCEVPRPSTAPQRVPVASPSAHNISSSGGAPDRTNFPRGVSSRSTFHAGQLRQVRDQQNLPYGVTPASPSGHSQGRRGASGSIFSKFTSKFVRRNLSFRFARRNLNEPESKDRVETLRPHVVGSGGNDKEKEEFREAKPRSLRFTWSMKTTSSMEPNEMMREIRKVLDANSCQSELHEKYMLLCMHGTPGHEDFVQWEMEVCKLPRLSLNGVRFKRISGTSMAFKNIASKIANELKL
# MOLM-13 = assay: Antitumor activity against human MOLM-13 cells harboring FLT3 Y599_D600insFDFREYE and c-Cbl E366_Q409del mutant xenografted in mouse assessed as tumor growth inhibition at 5 mg/kg, po; format: functional; details: MOLM-13, read-out: TGI; method in brief: as §2
# [10] = molecular target: RAF proto-oncogene serine/threonine-protein kinase (Homo sapiens, UniProt P04049); assay: Inhibition of cRAF (unknown origin)
# RAF proto-oncogene serine/threonine-protein kinase, sequence (P04049 whole entry): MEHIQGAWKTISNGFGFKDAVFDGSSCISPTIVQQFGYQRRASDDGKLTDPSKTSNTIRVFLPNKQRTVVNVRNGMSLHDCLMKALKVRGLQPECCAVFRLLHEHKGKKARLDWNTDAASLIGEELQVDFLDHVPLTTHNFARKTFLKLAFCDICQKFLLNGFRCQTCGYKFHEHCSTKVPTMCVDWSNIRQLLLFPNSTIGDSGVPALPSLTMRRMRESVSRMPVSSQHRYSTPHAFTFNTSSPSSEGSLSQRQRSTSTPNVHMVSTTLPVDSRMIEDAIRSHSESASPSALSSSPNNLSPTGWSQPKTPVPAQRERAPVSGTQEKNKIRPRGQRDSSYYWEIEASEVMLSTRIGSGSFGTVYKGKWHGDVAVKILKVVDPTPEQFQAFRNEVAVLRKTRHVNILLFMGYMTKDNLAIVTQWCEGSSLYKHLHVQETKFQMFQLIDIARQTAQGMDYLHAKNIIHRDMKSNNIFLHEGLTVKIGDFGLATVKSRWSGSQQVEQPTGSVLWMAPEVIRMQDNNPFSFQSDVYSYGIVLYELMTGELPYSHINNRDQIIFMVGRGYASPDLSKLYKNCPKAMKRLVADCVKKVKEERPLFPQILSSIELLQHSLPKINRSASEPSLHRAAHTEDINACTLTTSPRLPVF
# Calu-6 = assay: Antitumor activity against human Calu-6 cells harboring KRAS Q61K and TP53 R196 mutant xenografted in mouse assessed as tumor growth inhibition at 5 mg/kg, po; format: functional; details: read-out: TGI
# Method in brief: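 Single-agent dose ranging in human tumor xenograft mice at 2.5, 5 or 10 mg/kg oral. Tumor volume was measured by caliper as (L×W×W)/2. %TGI = 100×[1 − AUC(treatment/d)/AUC(vehicle/d)] from the fitted growth curve per dose group, relative to vehicle.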
# A2058 [11] = assay: Antitumor activity against human A2058 cells xenografted in mouse assessed as tumor growth inhibition at 15 mg/kg, po administered every third day for 21 days in presence of 4-(2-(1H-indazol-4-yl)-6-((4-(methylsulfonyl)piperazin-1-yl)methyl)thieno[3,2-d]pyrimidin-4-yl)morpholine; format: functional; details: A2058, 504 h, time 21 day, read-out: TGI; method in brief: as §1
# LOX IMVI = assay: Antiproliferative activity against human LOX IMVI cells assessed reduction in cell viability incubated for 4 days in presence of 4-(2-(1H-indazol-4-yl)-6-((4-(methylsulfonyl)piperazin-1-yl)methyl)thieno[3,2-d]pyrimidin-4-yl)morpholine by celltiter-glo assay; format: functional; details: time 4 day
# Method in brief: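 4-day CellTiter-Glo viability read-out on melanoma lines, cells exposed to increasing concentrations of each inhibitor alone and in combination.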
# [12] = molecular target: Epidermal growth factor receptor (Homo sapiens, UniProt P00533); assay: Inhibition of EGFR (unknown origin)
# Epidermal growth factor receptor, sequence (P00533 whole entry): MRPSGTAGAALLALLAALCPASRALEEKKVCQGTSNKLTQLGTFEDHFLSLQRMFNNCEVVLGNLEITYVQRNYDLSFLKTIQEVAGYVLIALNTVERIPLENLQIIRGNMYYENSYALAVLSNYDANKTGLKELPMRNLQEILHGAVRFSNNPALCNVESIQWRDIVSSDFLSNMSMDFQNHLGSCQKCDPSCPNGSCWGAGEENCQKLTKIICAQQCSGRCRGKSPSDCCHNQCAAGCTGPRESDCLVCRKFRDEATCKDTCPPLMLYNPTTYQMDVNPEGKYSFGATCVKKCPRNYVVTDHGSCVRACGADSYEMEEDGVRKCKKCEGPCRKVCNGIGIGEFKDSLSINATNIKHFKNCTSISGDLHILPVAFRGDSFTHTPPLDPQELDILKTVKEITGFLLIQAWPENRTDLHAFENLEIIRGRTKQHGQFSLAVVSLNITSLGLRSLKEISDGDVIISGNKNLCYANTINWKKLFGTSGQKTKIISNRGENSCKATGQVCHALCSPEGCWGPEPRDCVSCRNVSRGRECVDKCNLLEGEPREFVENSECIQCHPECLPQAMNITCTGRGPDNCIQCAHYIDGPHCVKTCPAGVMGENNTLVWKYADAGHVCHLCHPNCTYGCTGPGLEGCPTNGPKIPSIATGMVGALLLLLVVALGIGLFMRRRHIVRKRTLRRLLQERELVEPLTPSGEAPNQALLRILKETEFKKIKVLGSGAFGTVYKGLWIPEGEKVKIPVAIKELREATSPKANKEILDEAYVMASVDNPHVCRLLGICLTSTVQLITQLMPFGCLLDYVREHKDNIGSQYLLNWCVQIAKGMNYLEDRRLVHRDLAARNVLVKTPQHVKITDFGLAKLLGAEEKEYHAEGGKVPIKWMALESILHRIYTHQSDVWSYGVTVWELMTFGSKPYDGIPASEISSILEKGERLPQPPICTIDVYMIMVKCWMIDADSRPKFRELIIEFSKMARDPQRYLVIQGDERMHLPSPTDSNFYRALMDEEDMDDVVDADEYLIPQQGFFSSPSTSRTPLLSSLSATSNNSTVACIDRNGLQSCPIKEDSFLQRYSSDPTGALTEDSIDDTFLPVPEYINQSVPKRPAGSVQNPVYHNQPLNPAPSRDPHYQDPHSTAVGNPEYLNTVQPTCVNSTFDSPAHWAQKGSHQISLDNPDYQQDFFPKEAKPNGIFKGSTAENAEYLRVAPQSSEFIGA
# [13] = molecular target: Receptor tyrosine-protein kinase erbB-2 (Homo sapiens, UniProt P04626); assay: Inhibition of ErbB2 (unknown origin)
# Receptor tyrosine-protein kinase erbB-2, sequence (P04626 whole entry): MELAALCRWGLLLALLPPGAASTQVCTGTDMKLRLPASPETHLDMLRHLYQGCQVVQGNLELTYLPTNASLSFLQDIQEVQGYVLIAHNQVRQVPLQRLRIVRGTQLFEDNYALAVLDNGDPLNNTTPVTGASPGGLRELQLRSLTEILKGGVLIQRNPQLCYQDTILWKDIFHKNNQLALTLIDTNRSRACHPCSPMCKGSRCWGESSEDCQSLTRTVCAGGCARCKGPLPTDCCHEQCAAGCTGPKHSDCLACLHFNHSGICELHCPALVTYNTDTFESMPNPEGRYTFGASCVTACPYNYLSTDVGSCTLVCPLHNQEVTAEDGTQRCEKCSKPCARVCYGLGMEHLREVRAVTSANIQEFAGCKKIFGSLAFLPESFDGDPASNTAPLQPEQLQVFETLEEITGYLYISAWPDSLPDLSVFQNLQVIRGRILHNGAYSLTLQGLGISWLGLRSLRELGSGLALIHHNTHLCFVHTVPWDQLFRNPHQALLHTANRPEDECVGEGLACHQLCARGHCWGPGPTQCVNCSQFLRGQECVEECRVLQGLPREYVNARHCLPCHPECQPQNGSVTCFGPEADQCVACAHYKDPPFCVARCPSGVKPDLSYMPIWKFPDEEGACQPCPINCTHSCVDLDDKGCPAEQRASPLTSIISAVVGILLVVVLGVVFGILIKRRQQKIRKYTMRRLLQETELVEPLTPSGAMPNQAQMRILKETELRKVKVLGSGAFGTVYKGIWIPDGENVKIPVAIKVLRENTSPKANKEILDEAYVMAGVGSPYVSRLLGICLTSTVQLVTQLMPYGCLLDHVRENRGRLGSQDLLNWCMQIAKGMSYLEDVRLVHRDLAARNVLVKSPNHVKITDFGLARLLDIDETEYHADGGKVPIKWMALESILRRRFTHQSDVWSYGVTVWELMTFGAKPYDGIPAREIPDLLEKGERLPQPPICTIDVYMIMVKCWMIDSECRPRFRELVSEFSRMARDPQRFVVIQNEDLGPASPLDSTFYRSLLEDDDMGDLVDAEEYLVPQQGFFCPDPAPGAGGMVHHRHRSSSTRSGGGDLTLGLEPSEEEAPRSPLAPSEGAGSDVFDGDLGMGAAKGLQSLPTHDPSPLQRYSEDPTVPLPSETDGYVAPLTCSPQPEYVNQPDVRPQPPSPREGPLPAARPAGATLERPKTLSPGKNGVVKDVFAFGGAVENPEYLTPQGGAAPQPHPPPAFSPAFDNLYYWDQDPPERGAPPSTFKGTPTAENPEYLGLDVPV
# 888-mel [14] = assay: Inhibition of ERK phosphorylation in human 888-mel cells preincubated for 24 hrs followed by compound washout and measured after 2 hrs in presence of 4-(2-(1H-indazol-4-yl)-6-((4-(methylsulfonyl)piperazin-1-yl)methyl)thieno[3,2-d]pyrimidin-4-yl)morpholine by immunoblotting analysis; format: cell-based
# Method in brief: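 The medium was then exchanged to remove compound. Lysates were prepared 2 and 24 h after washout and immunoblotted for cleaved PARP, p-AKT and p-ERK using HRP secondary antibody and ECL.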
# [15] = Antitumor activity against human A375.X1 cells xenografted in mouse assessed as tumor growth inhibition at 20 mg/kg, po administered every third day for 21 days in presence of 4-(2-(1H-indazol-4-yl)-6-((4-(methylsulfonyl)piperazin-1-yl)methyl)thieno[3,2-d]pyrimidin-4-yl)morpholine; format: functional; details: A375.X1, 504 h, time 21 day, read-out: TGI; method in brief: as §1
# [16] = molecular target: Serine/threonine-protein kinase NLK (Homo sapiens, UniProt Q9UBE8); assay: Inhibition of NLK (unknown origin)
# Serine/threonine-protein kinase NLK, sequence (Q9UBE8 whole entry): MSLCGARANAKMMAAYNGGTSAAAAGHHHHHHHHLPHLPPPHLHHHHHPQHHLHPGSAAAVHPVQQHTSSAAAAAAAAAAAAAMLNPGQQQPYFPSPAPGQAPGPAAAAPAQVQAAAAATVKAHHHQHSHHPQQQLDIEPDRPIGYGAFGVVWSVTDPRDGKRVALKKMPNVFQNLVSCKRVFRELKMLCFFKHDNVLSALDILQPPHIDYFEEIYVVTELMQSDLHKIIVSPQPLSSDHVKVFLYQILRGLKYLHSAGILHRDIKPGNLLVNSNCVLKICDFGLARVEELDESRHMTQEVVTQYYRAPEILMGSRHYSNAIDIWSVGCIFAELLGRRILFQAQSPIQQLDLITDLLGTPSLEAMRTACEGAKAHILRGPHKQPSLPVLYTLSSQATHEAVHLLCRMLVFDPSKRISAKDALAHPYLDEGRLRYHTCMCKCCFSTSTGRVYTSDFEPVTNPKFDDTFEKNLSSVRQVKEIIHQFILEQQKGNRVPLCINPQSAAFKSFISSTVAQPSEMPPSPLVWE
# [17] = molecular target: Ribosomal protein S6 kinase alpha-1 (Homo sapiens, UniProt Q15418); assay: Inhibition of Rsk1 (unknown origin)
compound,measurement,setting,value
O=C(c1ccc(F)c(F)c1Nc1ccc(I)cc1F)N1CC(O)([C@@H]2CCCCN2)C1 [COBIMETINIB],pIC50,[1],< 5.00
same,pIC50,[2],< 5.00
same,pIC50,[3],< 5.00
same,inhibition,888-mel [4],Active
same,pIC50,[5],< 5.00
same,inhibition in vivo at 3 mg/kg,DLD-1,47%
same,inhibition in vivo at 10 mg/kg,NCI-H460,9%
same,pIC50,Ephrin type-A receptor 4,< 5.00
same,inhibition in vivo at 5 mg/kg,537-mel,94%
same,Activity,A375.X1,Tde
same,Activity,A2058 [6],Active
same,Activity,[7],75%
same,Activity,888-mel [8],Active
same,pIC50,[9],< 5.00
same,inhibition in vivo at 5 mg/kg,MOLM-13,-6%
same,pIC50,[10],< 5.00
same,inhibition in vivo at 5 mg/kg,Calu-6,80%
same,inhibition in vivo at 15 mg/kg,A2058 [11],83%
same,Activity,LOX IMVI,60%
same,pIC50,[12],< 5.00
same,pIC50,[13],< 5.00
same,inhibition,888-mel [14],Active
same,inhibition in vivo at 20 mg/kg,[15],118%
same,pIC50,[16],< 5.00
same,pIC50,[17],< 5.00
